The structures appear in SMILES notation.

Series [1] has as its target T1, Casein kinase I isoform gamma-2 (Homo sapiens, UniProt P78368). Put plainly: Inhibition of CK1-gamma2 in human RKO cell assessed as inhibition of Wnt3a-induced Wnt signaling treated 1 hr prior to Wnt3a ligand addition measured after 18 to 24 hrs by luciferase reporter gene assay. A general note: A reporter such as luciferase makes a cellular process visible.
Series [2] is described as follows: Selectivity ratio of IC50 for CK1-alpha to IC50 for CK1-gamma2.
Series [3] in a line: Selectivity ratio of IC50 for CK1-delta to IC50 for CK1-gamma2.
Series [4] addresses T1, Casein kinase I isoform gamma-2. Put plainly: Inhibition of human CK1-gamma2 in HEK293 cells assessed as inhibition of doxcycline-induced LRP6 phosphorylation after 2 hrs by electrochemiluminescence analysis. The class given is cell-based.
Series [5] deals with Glycogen synthase kinase-3 beta (Homo sapiens, UniProt P49841).
The target of series [6] is Casein kinase I isoform alpha (Homo sapiens, UniProt P48729). Put plainly: Inhibition of CK1-alpha using biotin[long chain]-KKRRRAL{pS}VATLPGL substrate in presence of 8 uM ATP.
Series [7] addresses Casein kinase I isoform delta (Homo sapiens, UniProt P48730).
In series [8] the target is T1, Casein kinase I isoform gamma-2.
Series [9] can be described thus: Plasma concentration in HEK-293 cells xenografted in nude mouse at 50 mg/kg, po after 6 hrs. The class given is ADME, organism-based, HEK293. Details: dose 50 mg/kg, route oral. In short, it runs like this:
(§1)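 Athymic nude mice carried subcutaneous tumors of HEK293 cells constitutively expressing LRP6 with doxycycline-inducible CK1γ. Doxycycline (0.5 mg/mL) was given in drinking water for 24 h to stimulate LRP6 phosphorylation, then compound was dosed orally at 50 mg/kg. Tumor and plasma were collected 6 h post-dose. Tumor phospho-LRP6 was quantified by electrochemiluminescent assay, and plasma total and unbound exposure were determined.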

In another series the test system is Plasma. Put plainly: Unbound concentration in HEK293 cells xenografted in nude mouse at 50 mg/kg, po after 6 hrs. The class given is ADME, organism-based. Details: dose 50 mg/kg, route oral. Conditions: in vivo. In short, it runs like this:
as §1

The test system of a further series is Mus musculus. Put plainly: Inhibition of CK1-gamma-mediated LRP6 phosphorylation in HEK293 cells xenografted in nude mouse at 50 mg/kg, po after 6 hrs by electrochemiluminescent assay. To be noted: HEK293, 6 h. The class given is functional. Summed up:
as §1

The nature of series [10]: AUC in […] mouse at 30 mg/kg, po. In kind it is ADME, organism-based. Details: dose 30 mg/kg, route oral. Conditions: plasma. In short, it runs like this:
(§2)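 Oral PK in male CD1 mice, 3 animals per study, dosed at 30 mg/kg po. Vehicle: 10.0% Pluronic F68 / 30.0% HPBCD / 60.0% water with MSA, pH 2.5. Cmax, t1/2, Tmax and AUC were taken from plasma exposure.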

Series [11] is described as follows: Tmax in […] mouse at 30 mg/kg, po. In kind it is ADME, organism-based. Details: dose 30 mg/kg, route oral. Conditions: in vivo. Summed up: as §2
Series [12] in a line: Half life in […] mouse at 30 mg/kg, po. Conditions: in vivo. In kind it is ADME, organism-based. Also noted: dose 30 mg/kg, route oral. Summed up:
as §2

A short description of series [13]: Plasma protein binding in mouse. Conditions: read-out: PPB (converted). In kind it is ADME, cell-free.
Series [14] in a line: Cmax in […] mouse at 30 mg/kg, po. In kind it is ADME, organism-based. Also noted: dose 30 mg/kg, route oral. To be noted: in vivo. In short, it runs like this: as §2
Series [15] can be described thus: Intrinsic clearance in human liver microsomes at 1 uM after 30 mins. In kind it is ADME, Microsome. Conditions: read-out: CLH. In short, it runs like this: (§3)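 Liver microsome turnover (human or rat): compound at 1 μM incubated with microsomes for 30 min. Intrinsic clearance reported in μL/(min·mg).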
A short description of series [16]: Plasma protein binding in rat. In kind it is ADME, cell-free. Conditions: read-out: PPB (converted).
Series [17] can be described thus: Intrinsic clearance in rat liver microsomes at 1 uM after 30 mins. The class given is ADME, Microsome. To be noted: read-out: CLH. In short, it runs like this:
as §3
In general terms: Microsomes from liver hold many membrane-bound enzymes, among them those of drug oxidation.

T1 sequence (P78368 whole entry, canonical isoform): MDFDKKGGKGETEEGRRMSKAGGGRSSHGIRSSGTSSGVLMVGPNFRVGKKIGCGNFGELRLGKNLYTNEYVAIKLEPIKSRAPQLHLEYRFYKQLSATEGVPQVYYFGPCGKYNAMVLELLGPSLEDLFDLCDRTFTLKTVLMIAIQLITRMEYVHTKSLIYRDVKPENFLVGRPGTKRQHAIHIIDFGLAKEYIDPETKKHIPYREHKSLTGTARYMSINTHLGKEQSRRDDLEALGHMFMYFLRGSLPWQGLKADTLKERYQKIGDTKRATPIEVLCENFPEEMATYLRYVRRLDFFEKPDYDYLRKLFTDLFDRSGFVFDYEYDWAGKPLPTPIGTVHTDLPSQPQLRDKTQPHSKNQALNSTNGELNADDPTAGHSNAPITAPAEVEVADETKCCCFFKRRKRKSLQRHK
Sequence of Casein kinase I isoform delta (P48730 whole entry, canonical isoform): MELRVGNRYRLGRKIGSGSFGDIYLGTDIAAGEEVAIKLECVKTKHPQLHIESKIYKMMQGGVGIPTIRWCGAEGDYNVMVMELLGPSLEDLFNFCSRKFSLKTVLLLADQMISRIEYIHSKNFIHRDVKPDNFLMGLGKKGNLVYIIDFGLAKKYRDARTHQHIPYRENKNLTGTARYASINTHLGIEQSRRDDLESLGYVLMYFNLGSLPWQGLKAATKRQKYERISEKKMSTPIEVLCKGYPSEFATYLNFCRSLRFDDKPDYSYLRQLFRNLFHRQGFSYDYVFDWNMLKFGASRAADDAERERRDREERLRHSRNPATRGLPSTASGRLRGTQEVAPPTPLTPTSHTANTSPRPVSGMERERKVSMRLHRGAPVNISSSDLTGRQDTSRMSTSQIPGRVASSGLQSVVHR
Sequence of Casein kinase I isoform alpha (P48729 whole entry, canonical isoform): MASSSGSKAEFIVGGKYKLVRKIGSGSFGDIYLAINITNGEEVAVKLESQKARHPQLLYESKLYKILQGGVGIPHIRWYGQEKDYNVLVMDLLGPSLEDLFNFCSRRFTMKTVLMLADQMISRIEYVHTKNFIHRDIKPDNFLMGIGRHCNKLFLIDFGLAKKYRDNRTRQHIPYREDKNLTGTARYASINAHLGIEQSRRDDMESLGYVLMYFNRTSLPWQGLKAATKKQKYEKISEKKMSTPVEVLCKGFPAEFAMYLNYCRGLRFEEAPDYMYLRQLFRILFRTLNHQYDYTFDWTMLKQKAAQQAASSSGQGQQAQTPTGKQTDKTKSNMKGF
Sequence of Glycogen synthase kinase-3 beta (P49841 whole entry, canonical isoform): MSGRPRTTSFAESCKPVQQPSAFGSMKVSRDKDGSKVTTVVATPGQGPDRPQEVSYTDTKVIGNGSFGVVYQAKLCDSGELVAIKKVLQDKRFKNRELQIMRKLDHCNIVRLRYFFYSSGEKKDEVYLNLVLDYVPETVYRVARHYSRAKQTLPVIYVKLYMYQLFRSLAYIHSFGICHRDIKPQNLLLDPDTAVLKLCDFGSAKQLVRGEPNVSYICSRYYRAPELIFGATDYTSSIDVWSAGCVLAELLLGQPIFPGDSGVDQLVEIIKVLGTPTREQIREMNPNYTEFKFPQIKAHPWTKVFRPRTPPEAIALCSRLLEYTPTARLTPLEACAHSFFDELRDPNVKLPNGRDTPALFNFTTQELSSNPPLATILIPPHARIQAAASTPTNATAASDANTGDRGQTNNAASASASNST

For orientation: IC50 means the concentration needed to halve the response being measured. Take `COc1cnc(-c2cnc3ccccc3c2)nc1-c1cc2c([nH]1)CCNC2=O`: the half-maximal inhibitory concentration (IC50) in series [1] was over 3330 nM; in [4], 348 nM; in [5], 1.49 nM; in series [6], 9 nM; in series [7], 68 nM; in series [8], 8 nM. Further, the results for the Ratio IC50 in series [2] and in series [3] were 1 and 8, respectively.
For orientation: inhibition in vivo means the change of the read-out against control, counted positive when it falls. A lower inhibition in vivo goes with a weak effect. The AUC is concentration integrated over time. One may read the Tmax as the time at which the peak concentration occurs. As usually defined, the half-life is how long it takes for the measured level to halve. A word on the Cmax: it is the maximum level reached in the sampled fluid or tissue. For `COc1cnc(COc2ccc(F)c(F)c2)cc1-c1cc2c([nH]1)CCNC2=O`, the concentration at 6 h in series [9] came to 2700 nM. Further, the Concentration in the series on Plasma was found to be 130 nM. The compound further displayed an inhibition in vivo at 50 mg/kg in the series on Mus musculus of 42%. Also, the AUC in series [10] was 15.4 µM·h. The IC50 was determined as 254 nM in series [1]; 200 nM in series [4]; 10800 nM in [5]; 251 nM in series [6]; 40 nM in series [7]; 5 nM in [8]. Further, in series [11], the Tmax was found to be 0.33 h. For the same compound, the half-life in series [12] is 2.7 h. The fraction unbound in series [13] is 0.049; in series [16], 0.031. Further, the peak level in series [14] (Cmax) was 9720 nM. Further, the values for the microsomal CLint at 1 µM in [15] and in [17] were 59 µL/min/mg and 46 µL/min/mg, respectively. Further, the Ratio IC50 in series [2] was determined as 50; in series [3], 8.
Consider `COc1cnc(COc2ccc(F)cc2C)cc1-c1cc2c([nH]1)CCNC2=O`, for which the IC50 in [1] stood at 537 nM; in [5] it was 53300 nM; in series [6], 442 nM; in series [7], 59 nM; in series [8] it was 3 nM. Also, the Ratio IC50 is 147 in series [2] and 20 in [3].
For the compound `COc1cnc(OCc2ccc(F)cc2)nc1-c1cc2c([nH]1)CCNC2=O`, the IC50 was over 30000 nM in series [5], 95 nM in series [6], 168 nM in series [7] and 80 nM in [8].
Regarding `COc1cnc(COc2ccc(F)cc2F)cc1-c1cc2c([nH]1)CCNC2=O`, the IC50 in series [1] turned out to be 394 nM; in [5] it was 4000 nM; in series [6], 225 nM; in [7], 36 nM; in series [8], 3 nM. Further, the Ratio IC50 in series [2] is 75; in series [3], 12.
In turn, `COc1cnc(COc2cc(F)c(F)cc2C)cc1-c1cc2c([nH]1)CCNC2=O` yielded an AUC in [10] of 2.1 µM·h. The 50% inhibitory concentration (IC50) was determined as 44 nM in series [1], 87 nM in [4], 38100 nM in series [5] and 4 nM in series [8]. For the same compound, the time of peak concentration (Tmax) in series [11] was found to be 1.17 h. This compound also had a half-life in series [12] of 1.4 h. Also, in series [13], the fraction unbound is 0.008. The compound further showed a Cmax in series [14] of 560 nM. Further, the microsomal CLint at 1 µM in [15] worked out at 177 µL/min/mg; in [17], 106 µL/min/mg.
For `COc1cnc(COc2ccc(F)cc2)nc1-c1cc2c([nH]1)CCNC2=O`, in series [2], the Ratio IC50 came to 6. In addition, the IC50 in [5] worked out at 1120 nM; in series [6] it was 146 nM; in series [7] it was 58 nM; in series [8], 24 nM.
With `COc1cnc(Nc2ccccc2)nc1-c1cc2c([nH]1)CCNC2=O`, the IC50 in series [5] came out at 16 nM; in series [8], 8 nM.
Regarding `COc1cnc(NCc2ccccc2)nc1-c1cc2c([nH]1)CCNC2=O`, the IC50 worked out at 98 nM in series [5], 19 nM in [6], 22 nM in series [7] and 33 nM in series [8].
`COc1cnc(/C=C/c2ccc(F)cc2)nc1-c1cc2c([nH]1)CCNC2=O`: the half-inhibitory concentration (IC50) in series [5] was 1220 nM; in series [8], 50 nM.
The corresponding values for `COc1cnc(CCc2ccc(F)cc2)nc1-c1cc2c([nH]1)CCNC2=O` are 25600 nM and 17 nM.
`COc1cnc(Oc2ccccc2)nc1-c1cc2c([nH]1)CCNC2=O`: the concentration for half-maximal inhibition (IC50) in [5] was over 62500 nM; in series [6], 18500 nM; in series [7], 4860 nM; in series [8], 853 nM.
As to `COc1cnc(COc2ccc(F)cc2)cc1-c1cc2c([nH]1)CCNC2=O`, the values for the IC50 in [1], in series [5] and in [8] were 584 nM, 7830 nM and 5 nM, respectively.
`COc1cnc(CCc2ccc(F)cc2)cc1-c1cc2c([nH]1)CCNC2=O`: the concentration for half-maximal inhibition (IC50) in series [5] was over 62500 nM.
